For data set [1] the following is noted: cited from earlier work.
Data set [2] can be described thus: Safety and tolerability assessment in the phase 1 study. Format: in vivo, human. Conditions: single oral dose 25 or 50 mg, tablet and capsule. In short, it runs like this: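 Healthy Japanese men received single fasted oral 25- or 50-mg tablet and capsule doses in a crossover design, confined at the site around each dose. The safety set was all subjects given at least 1 dose. Adverse events were assessed by clinical interview, physical examination, 12-lead ECG and routine laboratory tests from start of treatment to end of follow-up. Each was coded by MedDRA 17.0 (Japanese) and graded for severity, seriousness and causality.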

Another data set concerns CYP2C8. The note with it: in vitro; cited from earlier work.
A further data set relates to CYP2C9. The note with it: in vitro; cited from earlier work.
The format of data set [3] is in vivo, human. Conditions: single oral dose, fasted; for AUC / AUC(0-t) / half-life / Tmax: male, human, plasma, po; for AUC: AUC0‐∞; for AUC(0-t): AUClast, AUC24h; for Tmax: n=24, median (min-max). In a few lines:
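Healthy Japanese men aged 20–45 y with BMI 18.5 to <30.0 kg/m2, in an open-label randomized 2-period crossover. The 25-mg cohort was split into tablet→capsule and capsule→tablet sequences of 12, each a single fasted oral dose, with a washout of at least 28 days. Venous blood was drawn predose and 0.25–24 h post-dose. Plasma test compound was measured by validated LC-MS/MS (LLOQ 10.0 ng/mL). Parameters came from individual concentration-time profiles (AUClast = AUC24h), giving tablet/capsule geometric mean ratios.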

Where two headings read alike, the source gives them in different places. Marks after values point to notes of the source that are not given here.

Turning to `Cc1nc(Cl)c(-c2noc(-c3cc(O)c(O)c([N+](=O)[O-])c3)n2)c(C)c1Cl` [BIA 9–1079], in data set [1] (not assessed in this study), the half-life of metabolite result is on record as “short”.
`Cc1c(Cl)c(C)[n+]([O-])c(Cl)c1-c1noc(-c2cc(OS(=O)(=O)O)c(O)c([N+](=O)[O-])c2)n1` [BIA 9–1103]: the half-life of metabolite result in data set [1] (especially following repeated dosing) is “relatively long”.
In general, AUC refers to the area under the concentration-time curve, a measure of exposure. A high value points to more exposure. Broadly, the AUC(0-t) is exposure summed from dosing to a finite time, without extrapolation to infinity. A lower AUC(0-t) goes with less exposure. In general, half-life refers to the time in which the quantity being followed falls by half. The low end stands for rapid decline, the high end for slow decline. One may read the Tmax as the time at which the peak concentration occurs. The term CL/F denotes clearance divided by bioavailability, as obtained after extravascular dosing. On to `Cc1c(Cl)c(C)[n+]([O-])c(Cl)c1-c1noc(-c2cc(O)c(O)c([N+](=O)[O-])c2)n1` [Opicapone], for which the Serious adverse events entry in data set [2] (any group, study period) was “no serious adverse events”. For the same molecule, the Tolerability entry in data set [2] (healthy Japanese subjects) was “well tolerated”. For the same molecule, the CYP2C8 inhibition result with CYP2C8 is recorded as “weak, reversible inhibitor”. In addition, the CYP2C9 inhibition entry in the data set on CYP2C9 is recorded as “weak, reversible inhibitor”. Further, the AUC in data set [3] (25 mg, opicapone 25 mg tablet, n=23, mean ± SD) turned out to be 2530 ± 581 ng·h/mL; in data set [3] (50 mg, opicapone 50 mg capsule, n=23, mean ± SD), 4210 ± 1620 ng·h/mL. Further, the AUC(0-t) in data set [3] (25 mg, opicapone 25 mg tablet, n=24, mean ± SD) was 2480 ± 586 ng·h/mL; in data set [3] (50 mg, opicapone 50 mg capsule, n=24, mean ± SD), 4080 ± 1650 ng·h/mL. The half-life was 0.729 ± 0.173 h in data set [3] (25 mg, t1/2, opicapone 25 mg tablet, n=23, mean ± SD) and 1.18 ± 0.477 h in data set [3] (50 mg, t1/2, opicapone 50 mg capsule, n=23, mean ± SD). In addition, the Tmax was 2 h in data set [3] (25 mg, opicapone 25 mg tablet) and 2 h in data set [3] (50 mg, opicapone 50 mg capsule). The CL/F in data set [3] (opicapone 25 mg capsule, n=24, mean ± SD) is 12.9 ± 5.31 L/h; in data set [3] (opicapone 25 mg tablet, n=23, mean ± SD), 10.6 ± 3.50 ^b L/h; in data set [3] (opicapone 50 mg capsule, n=23, mean ± SD), 13.6 ± 5.09 ^b L/h; in data set [3] (opicapone 50 mg tablet, n=23, mean ± SD) it was 10.4 ± 3.20 L/h. The “Geometric Mean Ratio (Tablets/Capsules) of AUC0‐∞” value in data set [3] (opicapone 25 mg, n=24) is given as 1.19; in data set [3] (opicapone 50 mg, n=23), 1.27. For the same molecule, the “Geometric Mean Ratio (Tablets/Capsules) of AUClast” value in data set [3] (opicapone 25 mg, n=24) stood at 1.18; in data set [3] (opicapone 50 mg, n=24) it was 1.28. For the same molecule, the “Geometric Mean Ratio (Tablets/Capsules) of Cmax” value is 1.24 in data set [3] (opicapone 25 mg, n=24) and 1.42 in data set [3] (opicapone 50 mg, n=24).
